Experimental findings from publication PMC4631057 (ACS chemical biology, 2015) are described below.

For orientation: IC50 means the concentration needed to halve the response being measured. Higher therefore signals lower potency. As a reminder, the Kd is the concentration at which binding is half-saturated. A higher Kd goes with weaker binding.

In one series the test system is ARE^Msi1–FITC. Kind of series: FP titration of Bcl-xL with Msi1-FITC. The class given is binding. Particulars: highest concentration tested 1000 nM; 2 nM Msi1-FITC.
A further series deals with HuR bound Msi1 mRNA (Homo sapiens, UniProt Q15717). Kind of series: RNP IP, HuR-bound Msi1 mRNA in HCT-116 cell lysate. The class given is cell-based. Particulars: 50 μM, compared to DMSO control. The gist of the method:
(§1)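 HCT-116 lysate, prepared with a protein G immunoprecipitation kit, incubated 30 min with test compound or DMSO. HuR antibody, or mouse IgG as negative control, was then added for 60 min. Complexes were collected on protein G agarose, RNA isolated, and bound transcripts quantified by qRT-PCR. Mean ± SD of two independent experiments.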

Another series concerns the target HuR-bound XIAP mRNA (Homo sapiens, UniProt Q15717). Nature of the series: RNP IP, HuR-bound XIAP mRNA in HCT-116 cell lysate. Format: cell-based. Particulars: at indicated doses, compared to DMSO. Put shortly:
as §1

In the next series the test system is Wnt signaling pathway. Kind of series: Wnt responsive 7xTcf promoter/luciferase reporter assay in HCT-116. The following applies: 20 μM, 24 h, 20 mM LiCl stimulation, compared to DMSO control. The class given is cell-based, human. Put shortly:
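HCT-116 cells were infected with the 7TFP lentiviral vector to stably express the 7xTcf promoter/luciferase construct. Cells were plated and allowed to attach overnight. They were then stimulated with 20 mM LiCl and treated with 20 μM test compound or DMSO for 24 h. Cells were lysed in reporter lysis buffer and luciferase was assayed. Activity was normalized to total protein. Values are mean ± SD of three independent experiments, compared with DMSO by one-way ANOVA.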
Background: Reporter assays use an easily measured gene product as a stand-in for the process of interest.

Series [1] has as its system Bcl-2, Msi1, and XIAP mRNAs. Kind of series: mRNA stability after actinomycin D in HCT-116. Format: cell-based, human. Particulars: 20 μM, 5 μg/mL actinomycin D, compared to DMSO control. Put shortly:
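HCT-116 cells, cultured in DMEM with 10% FBS at 37 °C and 5% CO2, were exposed to 5 μg/mL actinomycin D together with 20 μM test compound or DMSO. Half-lives of Bcl-2, Msi1 and XIAP mRNAs were determined. Data are representative of two independent experiments.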

Series [2] has as its system protein levels of Bcl-2, Msi1, and XIAP. Kind of series: Western blot of HuR target protein levels in HCT-116. The class given is cell-based, human. Particulars: indicated doses, 48 h. Put shortly:
(§2)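 HCT-116 cells were grown in DMEM with 10% FBS and 1% antibiotics at 37 °C in humidified 5% CO2. They were treated with test compound or DMSO at the indicated doses for 48 h. Protein levels were then measured by Western blot, with α-tubulin as loading control.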
(In general: A western blot detects proteins with antibodies after separation by electrophoresis.)

The test system of series [3] is cleaved PARP, cleaved caspase-3, LC3 conversion. Nature of the series: Western blot of apoptosis and autophagy markers in HCT-116. Format: cell-based, human. Particulars: 75 μM, 48 h. Put shortly: as §2
Series [4] concerns the target T1, HuR full-length (human, UniProt Q15717 1-326). Nature of the series: competition.
A further series has as its target HuR RRM1/2 (UniProt Q15717 20-186). Kind of series: AlphaLISA. Background: Alpha assays give light when donor and acceptor beads are brought close together.
The target in series [5] is T1, HuR full-length. Nature of the series: fluorescence polarization.
For series [6], the target named is T1, HuR full-length. Kind of series: fluorescence polarization. This is another data set of the same source.
For series [7], the target named is T1, HuR full-length. Kind of series: fluorescence polarization. This is another data set of the same source.

T1 sequence (Q15717 whole entry): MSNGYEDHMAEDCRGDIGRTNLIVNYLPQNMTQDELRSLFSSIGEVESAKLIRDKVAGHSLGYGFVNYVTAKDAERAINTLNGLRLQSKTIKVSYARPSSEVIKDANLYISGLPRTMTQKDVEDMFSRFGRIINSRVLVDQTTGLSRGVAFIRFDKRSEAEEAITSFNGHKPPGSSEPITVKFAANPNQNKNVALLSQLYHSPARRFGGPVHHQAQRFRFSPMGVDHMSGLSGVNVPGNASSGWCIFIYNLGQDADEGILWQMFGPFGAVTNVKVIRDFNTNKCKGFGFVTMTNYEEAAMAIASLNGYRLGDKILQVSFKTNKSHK
Sequence of HuR RRM1/2 (Q15717 20-186): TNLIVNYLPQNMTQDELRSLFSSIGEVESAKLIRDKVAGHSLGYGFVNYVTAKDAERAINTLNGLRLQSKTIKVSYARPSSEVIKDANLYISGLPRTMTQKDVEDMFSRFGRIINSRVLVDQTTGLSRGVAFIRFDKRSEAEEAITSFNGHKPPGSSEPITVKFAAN
Sequence of HuR-bound XIAP mRNA (Q15717 2-326 limits assumed): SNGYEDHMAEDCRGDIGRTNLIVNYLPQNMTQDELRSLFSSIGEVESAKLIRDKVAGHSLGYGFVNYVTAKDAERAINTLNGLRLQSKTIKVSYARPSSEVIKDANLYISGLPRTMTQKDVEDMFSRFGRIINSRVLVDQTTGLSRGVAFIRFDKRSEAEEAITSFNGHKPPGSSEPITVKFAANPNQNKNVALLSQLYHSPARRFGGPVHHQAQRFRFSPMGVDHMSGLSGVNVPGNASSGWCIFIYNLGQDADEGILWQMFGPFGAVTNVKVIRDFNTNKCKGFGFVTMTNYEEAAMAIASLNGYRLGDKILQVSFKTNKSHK
Sequence of HuR bound Msi1 mRNA (Q15717 2-326 limits assumed): as above

As to “Bcl-xL: non-RNA binding protein used as specificity control”, in the series with ARE^Msi1–FITC, the “binding to ARE^Msi1–FITC (in words)” value was “no binding”.

On to `CCN(CC)C(=O)CC(c1cc(OC)c(OC)c(OC)c1)c1c(OC)cc(OC)c2c(-c3ccccc3)cc(=O)oc12` (stereo not drawn) [CMLD-1], for which, on HuR bound Msi1 mRNA, the “effect on HuR bound Msi1 mRNA (RNP IP)” value is recorded as “significantly blocked”. For the same molecule, at HuR-bound XIAP mRNA, the “effect on HuR-bound XIAP mRNA (RNP IP)” value is reported as “potently inhibited”. Besides, the “effect on Wnt signaling (luciferase reporter)” value in the series on Wnt signaling pathway is “significantly impacted”. The “effect on half-lives of Bcl-2, Msi1 and XIAP mRNAs” value in series [1] was “shortened the half-lives”. The “effect on protein levels of Bcl-2, Msi1, and XIAP” value in series [2] is recorded as “decreased”. In addition, in series [3], the “LC3-I conversion to LC3-II” value is “detected”, the PARP cleavage result was “obvious PARP cleavage” and the caspase-3 cleavage result was “subtle caspase-3 cleavage”.

B1: Msi1 RNA unlabeled (ssRNA)
RNA: GCUUUUAUUUAUUUUG
Take B1: the IC50 with HuR full-length [4] was 17.9 nM.

B2: Msi1 RNA biotinylated (ssRNA)
RNA: GCUUUUAUUUAUUUUG
B2 had a Kd in the series with HuR RRM1/2 of 75 nM.

B3: Bcl-2-FITC (AREBcl-2) (ssRNA)
RNA: AAAAGAUUUAUUUAUU
Turning to B3, in the series with HuR full-length [5], the binding result is reported as “binds”.

B4: APC-FITC (ssRNA)
RNA: UAUUUGAUAGUACACU
On to B4, for which the binding signal in the series with HuR full-length [6] was 20 fold lower affinity than Msi1.

B5: Msi1-FITC (AREMsi1) (ssRNA)
RNA: GCUUUUAUUUAUUUUG
As to B5, the Kd with HuR full-length [7] was approximately 3 nM.

B6: XIAP-FITC (AREXIAP) (ssRNA)
RNA: UAGUUAUUUUUAUGUC
As to B6, in the series with HuR full-length [5], the binding result was “binds”.
